Reference: ChEMBL document CHEMBL1131467, “Identification and initial structure-activity relationships of a novel class of nonpeptide inhibitors of blood coagulation factor Xa” (J Med Chem, 1998)

Key:
Coagulation factor X = Coagulation factor X (Homo sapiens, UniProt P00742); test: Inhibitory activity against human Coagulation factor X
In short: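 Human factor Xa at 1 nM final, in 0.05 M Tris, 0.15 M NaCl, 0.1% PEG-8000, pH 7.5, room temperature. Compound preincubated with enzyme 30 min, then Spectrozyme FXa added (200 μM final). Run in triplicate. IC50 taken from initial velocities; Ki by Cheng-Prusoff, assuming competitive inhibition.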

Prothrombin = Prothrombin (Homo sapiens, UniProt P00734); test: Inhibitory activity against human Thrombin
In short: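 Human thrombin at 1 nM final, in Tris 0.05 M, NaCl 0.15 M, 0.1% PEG-8000, pH 7.5, room temperature. Enzyme and compound preincubated 30 min; reaction started with Pefachrome TH (50 μM final). Absorbance at 405 nm followed for 5 min. IC50 is the level that halves control initial velocity; apparent Ki by Cheng-Prusoff, assuming competitive inhibition.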

[1] = molecular target: Cationic trypsin (Bos taurus); test: Inhibitory activity against bovine trypsin

Chain of Coagulation factor X (P00742 41-179 limits assumed): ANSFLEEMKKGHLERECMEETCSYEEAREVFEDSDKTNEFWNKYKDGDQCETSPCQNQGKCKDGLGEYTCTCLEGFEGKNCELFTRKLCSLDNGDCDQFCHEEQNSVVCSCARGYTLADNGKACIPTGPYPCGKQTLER
Chain of Coagulation factor X (P00742 235-488 limits assumed): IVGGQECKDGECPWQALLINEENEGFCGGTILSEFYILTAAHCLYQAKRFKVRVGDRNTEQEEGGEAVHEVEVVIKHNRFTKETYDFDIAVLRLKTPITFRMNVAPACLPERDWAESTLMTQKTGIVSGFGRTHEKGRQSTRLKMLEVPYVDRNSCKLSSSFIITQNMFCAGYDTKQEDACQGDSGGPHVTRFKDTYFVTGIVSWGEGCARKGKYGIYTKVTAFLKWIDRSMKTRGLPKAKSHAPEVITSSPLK

Row | IC50 (Coagulation factor X) [nM] | IC50 (Prothrombin) [nM] | IC50 [1] [nM] | SMILES
1 | 1970 | – | – | COC(=O)C(Cc1cccc(C(=N)N)c1)C(/C=C/c1ccccc1)NS(=O)(=O)c1ccc(-c2ccccc2)cc1 (stereo unspecified)
2 | 650 | – | – | N=C(N)c1cccc(CC(CO)C(/C=C/c2ccccc2)NC(=O)c2ccc(-c3ccccc3)cc2)c1 (stereo unspecified)
3 | 360 | 2000 | 2800 | CCOc1ccc(-c2ccc(C(=O)NC(/C=C/c3ccccc3)C(Cc3cccc(C(=N)N)c3)C(=O)OC)cc2)cc1 (stereo unspecified)
4 | 240 | 4800 | 2800 | COC(=O)C(Cc1cccc(C(=N)N)c1)C(/C=C/c1ccccc1)NC(=O)c1ccc(-c2ccc(C)cc2)cc1 (stereo unspecified)
5 | 80 | 2700 | 2900 | COC(=O)C(Cc1cccc(C(=N)N)c1)C(/C=C/c1ccccc1)NC(=O)c1ccc(-c2ccc(OC)cc2)cc1 (stereo unspecified)
6 | 790 | – | – | COC(=O)C(Cc1cccc(C(=N)N)c1)C(/C=C/c1ccccc1)NC(=O)c1cccc2ccccc12 (stereo unspecified)
7 | 890 | – | – | CCc1ccc(-c2ccc(C(=O)NC(/C=C/c3ccccc3)C(Cc3cccc(C(=N)N)c3)C(=O)OC)cc2)cc1 (stereo unspecified)
8 | 120 | 7200 | – | COC(=O)C(Cc1cccc(C(=N)N)c1)C(/C=C/c1ccccc1)NC(=O)c1ccc(-c2cccc(C)c2)cc1 (stereo unspecified)
9 | 950 | 31000 | – | N=C(N)c1cccc(CCC(/C=C/c2ccccc2)NC(=O)c2ccc(-c3ccccc3)cc2)c1 (stereo unspecified)
10 | 90 | 9000 | 3100 | COC(=O)C(Cc1cccc(C(=N)N)c1)C(/C=C/c1ccccc1)NC(=O)c1ccc(-c2ccccc2C)cc1 (stereo unspecified)
11 | 700 | – | – | COC(=O)[C@H](Cc1cccc(C(=N)N)c1)[C@@H](/C=C/c1ccccc1)NC(=O)c1ccccc1
12 | 310 | – | – | COC(=O)C(Cc1cccc(C(=N)N)c1)C(CCc1ccccc1)NC(=O)c1ccc(-c2ccccc2)cc1 (stereo in doubt; 8b)
13 | 540 | 8700 | 10000 | COCC(Cc1cccc(C(=N)N)c1)C(/C=C/c1ccccc1)NC(=O)c1ccc(-c2ccccc2)cc1 (stereo unspecified)
14 | 1100 | – | – | COC(=O)C(Cc1cccc(C(=N)N)c1)C(/C=C/c1ccccc1)NC(=O)c1cccc(C)c1 (stereo unspecified)
15 | 4400 | – | – | CN(C)C(=O)C(Cc1cccc(C(=N)N)c1)C(/C=C/c1ccccc1)NC(=O)c1ccc(-c2ccccc2)cc1 (stereo unspecified)
16 | 110 | 2400 | 2200 | COC(=O)C(Cc1cccc(C(=N)N)c1)C(/C=C/c1ccccc1)NC(=O)c1ccc(-c2cccc(OC)c2)cc1 (stereo unspecified)
17 | 60 | 3800 | 1800 | CCOc1ccccc1-c1ccc(C(=O)NC(/C=C/c2ccccc2)C(Cc2cccc(C(=N)N)c2)C(=O)OC)cc1 (stereo unspecified)
18 | 30 | 4700 | – | COC(=O)C(Cc1cccc(C(=N)N)c1)C(/C=C/c1ccccc1)NC(=O)c1ccc(-c2ccc(OC)c(OC)c2)cc1 (stereo unspecified)
19 | 390 | 1700 | 2600 | CCc1cccc(-c2ccc(C(=O)NC(/C=C/c3ccccc3)C(Cc3cccc(C(=N)N)c3)C(=O)OC)cc2)c1 (stereo unspecified)

Row | IC50 (Coagulation factor X) [nM] | IC50 (Prothrombin) [nM] | IC50 [1] [nM] | SMILES
20 | 60 | – | – | COC(=O)[C@H](Cc1cccc(C(=N)N)c1)[C@@H](CCc1ccccc1)NC(=O)c1ccc(-c2ccccc2)cc1
21 | 580 | – | – | COC(=O)C(Cc1cccc(C(=N)N)c1)C(/C=C/c1ccccc1)NC(=O)c1ccc(C2CCCCC2)cc1 (stereo unspecified)
22 | 1120 | – | – | COC(=O)C(Cc1cccc(C(=N)N)c1)C(/C=C/c1ccccc1)NC(=O)C1CCC(C2CCCCC2)CC1 (stereo unspecified)
23 | 380 | 5300 | – | CCc1ccccc1-c1ccc(C(=O)NC(/C=C/c2ccccc2)C(Cc2cccc(C(=N)N)c2)C(=O)OC)cc1 (stereo unspecified)
24 | 600 | – | – | COC(=O)C(Cc1cccc(C(=N)N)c1)C(/C=C/c1ccccc1)NC(=O)c1ccc(C)cc1 (stereo unspecified)
25 | 110 | 18000 | – | COC(=O)C(Cc1cccc(C(=N)N)c1)C(/C=C/c1ccccc1)NC(=O)c1ccc(-c2ccccc2)cc1 (stereo unspecified)
26 | 160 | – | – | COC(=O)C(Cc1cccc(C(=N)N)c1)C(/C=C/c1ccccc1)NC(=O)c1ccc2ccccc2c1 (stereo unspecified)
27 | 700 | – | – | COC(=O)C(Cc1cccc(C(=N)N)c1)C(/C=C/c1ccccc1)NC(=O)c1ccccc1 (stereo unspecified)
28 | 460 | – | – | COC(=O)C(Cc1cccc(C(=N)N)c1)C(/C=C/c1ccccc1)NC(=O)c1ccc(Cc2ccccc2)cc1 (stereo unspecified)
29 | 90 | 3500 | 2900 | COC(=O)C(Cc1cccc(C(=N)N)c1)C(/C=C/c1ccccc1)NC(=O)c1ccc(-c2ccc(OC)cc2OC)cc1 (stereo unspecified)
30 | 1220 | – | – | COC(=O)C(Cc1cccc(C(=N)N)c1)C(/C=C/c1ccccc1)NC(=O)c1ccc(Oc2ccccc2)cc1 (stereo unspecified)
31 | 360 | 3800 | – | CC(=O)OCC(Cc1cccc(C(=N)N)c1)C(/C=C/c1ccccc1)NC(=O)c1ccc(-c2ccccc2)cc1 (stereo unspecified)
32 | 50 | 3300 | 1800 | COC(=O)C(Cc1cccc(C(=N)N)c1)C(/C=C/c1ccccc1)NC(=O)c1ccc(-c2ccccc2OC)cc1 (stereo unspecified)
33 | 60 | – | – | COC(=O)C(Cc1cccc(C(=N)N)c1)C(CCc1ccccc1)NC(=O)c1ccc(-c2ccccc2)cc1 (stereo in doubt; 8a)
34 | 2700 | 7700 | – | N=C(N)c1cccc(CC(C(=O)O)C(/C=C/c2ccccc2)NC(=O)c2ccc(-c3ccccc3)cc2)c1 (stereo unspecified)
35 | 2000 | – | – | COC(=O)[C@@H](Cc1cccc(C(=N)N)c1)[C@@H](/C=C/c1ccccc1)NC(=O)c1ccccc1
36 | 1200 | – | – | COC(=O)C(Cc1cccc(C(=N)N)c1)C(/C=C/c1ccccc1)NC(=O)c1ccccc1C (stereo unspecified)
37 | 180 | 4300 | 3600 | CCOc1cccc(-c2ccc(C(=O)NC(/C=C/c3ccccc3)C(Cc3cccc(C(=N)N)c3)C(=O)OC)cc2)c1 (stereo unspecified)
